Test [1] in a line: Inhibition of Plasmodium falciparum falcipain-2 after 12 hrs by fluorescence spectroscopy-based on-bead assay. Details: concentration or dose not given beside the values. The settings on record: concentration not given here. Put shortly:
(§1)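 Library members on resin (PEGA, theoretical loading 0.40 mmol/g; added as DMSO suspension, 0.64 mM final inhibitor) preincubated with enzyme 12 h, then Cbz-Phe-Arg-AMC 40 μM added; AMC release followed by fluorescence (ex 380/em 460 nm). Kinetics compared with inhibitor-free amino-PEGA resin.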

For test [2], the target named is Rhodesain (Trypanosoma brucei rhodesiense) (UniProt Q95PM0). The test can be described thus: Inhibition of Trypanosoma brucei rhodesiense rhodesain after 12 hrs by fluorescence spectroscopy-based on-bead assay. Details: concentration or dose not given beside the values. The settings on record: concentration not given here. Put shortly:
as §1

We go through 21 molecules from ChEMBL document CHEMBL1155459, “On-bead screening of a combinatorial fumaric acid derived peptide library yields antiplasmodial cysteine protease inhibitors with unusual peptide sequences” (J Med Chem, 2009).

Peptide text beside a SMILES is read from it.

A word on the inhibition: it is the percentage by which the read-out fell short of the control.

Chain of Rhodesain (Trypanosoma brucei rhodesiense) (Q95PM0 1-450): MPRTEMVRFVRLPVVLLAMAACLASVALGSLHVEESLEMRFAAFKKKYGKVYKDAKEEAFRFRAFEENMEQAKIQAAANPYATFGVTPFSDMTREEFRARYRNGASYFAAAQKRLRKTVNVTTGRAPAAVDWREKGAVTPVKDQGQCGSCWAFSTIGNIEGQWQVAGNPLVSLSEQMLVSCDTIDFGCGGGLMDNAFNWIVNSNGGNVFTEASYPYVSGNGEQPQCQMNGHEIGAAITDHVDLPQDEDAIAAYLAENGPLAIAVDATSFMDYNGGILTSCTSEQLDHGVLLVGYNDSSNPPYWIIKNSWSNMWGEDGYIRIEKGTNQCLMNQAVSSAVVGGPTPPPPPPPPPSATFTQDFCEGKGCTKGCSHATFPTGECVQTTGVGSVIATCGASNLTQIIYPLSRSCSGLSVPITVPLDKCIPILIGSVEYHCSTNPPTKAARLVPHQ

For `CC[C@H](C)[C@H](NC(=O)[C@H](C)NC(=O)/C=C/C(=O)NCC(=O)NCC(=O)N[C@@H](Cc1ccccc1)C(=O)O)C(=O)N[C@@H](C)C(=O)N[C@H](C(N)=O)C(C)C` (HELM PEPTIDE1{[O=C(/C=C/C(=O)[*:2])NCC(=O)NCC(=O)N[C@@H](Cc1ccccc1)C(=O)O].A.I.A.V.[am]}$$$$V2.0), the figures for the inhibition in test [1] and in test [2] were 54% and 31%, respectively.
For `CC(C)[C@H](NC(=O)[C@@H](NC(=O)[C@@H](NC(=O)[C@H](Cc1ccccc1)NC(=O)/C=C/C(=O)N[C@@H](C)C(=O)NCC(=O)N[C@@H](Cc1ccccc1)C(=O)O)C1CCCCC1)C(C)C)C(N)=O` (HELM PEPTIDE1{[C[C@H](NC(=O)/C=C/C(=O)[*:2])C(=O)NCC(=O)N[C@@H](Cc1ccccc1)C(=O)O].F.[O=C([C@@H](N[*:1])C1CCCCC1)[*:2]].V.V.[am]}$$$$V2.0), in that order: 45% and 49%.
In the case of `CC(C)[C@H](NC(=O)[C@H](C)NC(=O)[C@H](Cc1ccccc1)NC(=O)[C@H](CC(N)=O)NC(=O)/C=C/C(=O)N[C@@H](C)C(=O)NCC(=O)N[C@@H](Cc1ccccc1)C(=O)O)C(N)=O` (HELM PEPTIDE1{[C[C@H](NC(=O)/C=C/C(=O)[*:2])C(=O)NCC(=O)N[C@@H](Cc1ccccc1)C(=O)O].N.F.A.V.[am]}$$$$V2.0), the inhibition in test [1] is 25%; in test [2], 47%.
For `CC(C)C[C@H](NC(=O)[C@H](CC(N)=O)NC(=O)/C=C/C(=O)NCC(=O)NCC(=O)N[C@@H](Cc1ccccc1)C(=O)O)C(=O)N[C@H](C(=O)N[C@H](C(N)=O)C(C)C)C(C)C` (HELM PEPTIDE1{[O=C(/C=C/C(=O)[*:2])NCC(=O)NCC(=O)N[C@@H](Cc1ccccc1)C(=O)O].N.L.V.V.[am]}$$$$V2.0), in that order: 48% and 52%.
Taken in the same sequence, the figures for `CC(C)C[C@H](NC(=O)[C@H](CCC(N)=O)NC(=O)/C=C/C(=O)NCC(=O)NCC(=O)N[C@@H](Cc1ccccc1)C(=O)O)C(=O)N[C@@H](C)C(=O)N[C@H](C(N)=O)C(C)C` (HELM PEPTIDE1{[O=C(/C=C/C(=O)[*:2])NCC(=O)NCC(=O)N[C@@H](Cc1ccccc1)C(=O)O].Q.L.A.V.[am]}$$$$V2.0) were 40% and 38%.
With `CC(C)C[C@H](NC(=O)[C@H](Cc1ccccc1)NC(=O)[C@H](C)NC(=O)/C=C/C(=O)N[C@@H](C)C(=O)NCC(=O)N[C@@H](Cc1ccccc1)C(=O)O)C(=O)N[C@H](C(N)=O)C(C)C` (HELM PEPTIDE1{[C[C@H](NC(=O)/C=C/C(=O)[*:2])C(=O)NCC(=O)N[C@@H](Cc1ccccc1)C(=O)O].A.F.L.V.[am]}$$$$V2.0), the inhibition was found to be 57% in test [1] and 66% in test [2].
Taken in the same sequence, the figures for `CC(C)C[C@H](NC(=O)[C@@H](NC(=O)[C@H](Cc1ccccc1)NC(=O)/C=C/C(=O)N[C@@H](C)C(=O)NCC(=O)N[C@@H](Cc1ccccc1)C(=O)O)c1ccccc1)C(=O)N[C@H](C(N)=O)C(C)C` (HELM PEPTIDE1{[C[C@H](NC(=O)/C=C/C(=O)[*:2])C(=O)NCC(=O)N[C@@H](Cc1ccccc1)C(=O)O].F.[Phg].L.V.[am]}$$$$V2.0) were 53% and 68%.
Taken in the same sequence, the figures for `CC(C)C[C@H](NC(=O)[C@H](Cc1ccccc1)NC(=O)[C@H](C)NC(=O)/C=C/C(=O)NCC(=O)NCC(=O)N[C@@H](Cc1ccccc1)C(=O)O)C(=O)N[C@H](C(N)=O)C(C)C` (HELM PEPTIDE1{[O=C(/C=C/C(=O)[*:2])NCC(=O)NCC(=O)N[C@@H](Cc1ccccc1)C(=O)O].A.F.L.V.[am]}$$$$V2.0) were 68% and 67%.
Turning to `CC(C)C[C@H](NC(=O)[C@H](Cc1ccccc1)NC(=O)[C@H](Cc1ccccc1)NC(=O)/C=C/C(=O)NCC(=O)NCC(=O)N[C@@H](Cc1ccccc1)C(=O)O)C(=O)N[C@H](C(N)=O)C(C)C` (HELM PEPTIDE1{[O=C(/C=C/C(=O)[*:2])NCC(=O)NCC(=O)N[C@@H](Cc1ccccc1)C(=O)O].F.F.L.V.[am]}$$$$V2.0), the figures for the inhibition in test [1] and in test [2] were 41% and 52%, respectively.
`CC(C)C[C@H](NC(=O)[C@@H](NC(=O)[C@H](CCC(N)=O)NC(=O)/C=C/C(=O)N[C@@H](C)C(=O)NCC(=O)N[C@@H](Cc1ccccc1)C(=O)O)c1ccccc1)C(=O)N[C@H](C(N)=O)C(C)C` (HELM PEPTIDE1{[C[C@H](NC(=O)/C=C/C(=O)[*:2])C(=O)NCC(=O)N[C@@H](Cc1ccccc1)C(=O)O].Q.[Phg].L.V.[am]}$$$$V2.0): the results for the inhibition in test [1] and in test [2] were 30% and 68%, respectively.
For `CC(C)[C@H](NC(=O)[C@H](C)NC(=O)[C@@H](NC(=O)[C@H](C)NC(=O)/C=C/C(=O)NCC(=O)NCC(=O)N[C@@H](Cc1ccccc1)C(=O)O)c1ccccc1)C(N)=O` (HELM PEPTIDE1{[O=C(/C=C/C(=O)[*:2])NCC(=O)NCC(=O)N[C@@H](Cc1ccccc1)C(=O)O].A.[Phg].A.V.[am]}$$$$V2.0), in that order: 41% and 16%.
Taken in the same sequence, the figures for `CC(=O)NC[C@H](NC(=O)/C=C/C(=O)NCC(=O)NCC(=O)N[C@@H](Cc1ccccc1)C(=O)O)C(=O)N[C@@H](Cc1ccccc1)C(=O)N[C@@H](CC(C)C)C(=O)N[C@H](C(N)=O)C(C)C` (HELM PEPTIDE1{[O=C(/C=C/C(=O)[*:2])NCC(=O)NCC(=O)N[C@@H](Cc1ccccc1)C(=O)O].[O=C([C@H](CN[*:3])N[*:1])[*:2]].F.L.V.[am]}|PEPTIDE2{[ac]}$PEPTIDE1,PEPTIDE2,2:R3-1:R2$$$V2.0) were 59% and 51%.
Consider `CC[C@H](C)[C@H](NC(=O)[C@H](CC(N)=O)NC(=O)/C=C/C(=O)NCC(=O)NCC(=O)N[C@@H](Cc1ccccc1)C(=O)O)C(=O)N[C@@H](CC(C)C)C(=O)N[C@H](C(N)=O)C(C)C` (HELM PEPTIDE1{[O=C(/C=C/C(=O)[*:2])NCC(=O)NCC(=O)N[C@@H](Cc1ccccc1)C(=O)O].N.I.L.V.[am]}$$$$V2.0), for which the inhibition stood at 61% in test [1] and 68% in test [2].
Taken in the same sequence, the figures for `CC(C)[C@H](NC(=O)[C@H](C)NC(=O)[C@@H](NC(=O)[C@H](Cc1ccccc1)NC(=O)/C=C/C(=O)N[C@@H](C)C(=O)NCC(=O)N[C@@H](Cc1ccccc1)C(=O)O)C1CCCCC1)C(N)=O` (HELM PEPTIDE1{[C[C@H](NC(=O)/C=C/C(=O)[*:2])C(=O)NCC(=O)N[C@@H](Cc1ccccc1)C(=O)O].F.[O=C([C@@H](N[*:1])C1CCCCC1)[*:2]].A.V.[am]}$$$$V2.0) were 29% and 21%.
For `CC(C)C[C@H](NC(=O)[C@@H](NC(=O)[C@H](C)NC(=O)/C=C/C(=O)N[C@@H](C)C(=O)NCC(=O)N[C@@H](Cc1ccccc1)C(=O)O)C1CCCCC1)C(=O)N[C@H](C(N)=O)C(C)C` (HELM PEPTIDE1{[C[C@H](NC(=O)/C=C/C(=O)[*:2])C(=O)NCC(=O)N[C@@H](Cc1ccccc1)C(=O)O].A.[O=C([C@@H](N[*:1])C1CCCCC1)[*:2]].L.V.[am]}$$$$V2.0), in that order: 43% and 59%.
Taken in the same sequence, the figures for `CC(C)C[C@H](NC(=O)[C@H](CC(N)=O)NC(=O)/C=C/C(=O)N[C@@H](C)C(=O)NCC(=O)N[C@@H](Cc1ccccc1)C(=O)O)C(=O)N[C@@H](C)C(=O)N[C@H](C(N)=O)C(C)C` (HELM PEPTIDE1{[C[C@H](NC(=O)/C=C/C(=O)[*:2])C(=O)NCC(=O)N[C@@H](Cc1ccccc1)C(=O)O].N.L.A.V.[am]}$$$$V2.0) were 33% and 42%.
Take `CC(C)C[C@H](NC(=O)[C@H](Cc1ccccc1)NC(=O)/C=C/C(=O)N[C@@H](C)C(=O)NCC(=O)N[C@@H](Cc1ccccc1)C(=O)O)C(=O)N[C@H](C(=O)N[C@H](C(N)=O)C(C)C)C(C)C` (HELM PEPTIDE1{[C[C@H](NC(=O)/C=C/C(=O)[*:2])C(=O)NCC(=O)N[C@@H](Cc1ccccc1)C(=O)O].F.L.V.V.[am]}$$$$V2.0): the inhibition in test [1] stood at 36%; in test [2], 45%.
For `CC(=O)NC[C@H](NC(=O)/C=C/C(=O)N[C@@H](C)C(=O)NCC(=O)N[C@@H](Cc1ccccc1)C(=O)O)C(=O)N[C@@H](Cc1ccccc1)C(=O)N[C@@H](CC(C)C)C(=O)N[C@H](C(N)=O)C(C)C` (HELM PEPTIDE1{[C[C@H](NC(=O)/C=C/C(=O)[*:2])C(=O)NCC(=O)N[C@@H](Cc1ccccc1)C(=O)O].[O=C([C@H](CN[*:3])N[*:1])[*:2]].F.L.V.[am]}|PEPTIDE2{[ac]}$PEPTIDE1,PEPTIDE2,2:R3-1:R2$$$V2.0), in that order: 43% and 52%.
On to `CC[C@H](C)[C@H](NC(=O)[C@H](CCC(N)=O)NC(=O)/C=C/C(=O)NCC(=O)NCC(=O)N[C@@H](Cc1ccccc1)C(=O)O)C(=O)N[C@@H](C)C(=O)N[C@H](C(N)=O)C(C)C` (HELM PEPTIDE1{[O=C(/C=C/C(=O)[*:2])NCC(=O)NCC(=O)N[C@@H](Cc1ccccc1)C(=O)O].Q.I.A.V.[am]}$$$$V2.0), for which the inhibition in test [1] and in test [2] was 38% throughout.
In the case of `CC(C)C[C@H](NC(=O)[C@H](CCC(N)=O)NC(=O)/C=C/C(=O)N[C@@H](C)C(=O)NCC(=O)N[C@@H](Cc1ccccc1)C(=O)O)C(=O)N[C@@H](CC(C)C)C(=O)N[C@H](C(N)=O)C(C)C` (HELM PEPTIDE1{[C[C@H](NC(=O)/C=C/C(=O)[*:2])C(=O)NCC(=O)N[C@@H](Cc1ccccc1)C(=O)O].Q.L.L.V.[am]}$$$$V2.0), the inhibition in test [1] amounted to 55%; in test [2] it was 56%.
For `CC(=O)NC[C@H](NC(=O)/C=C/C(=O)NCC(=O)NCC(=O)N[C@@H](Cc1ccccc1)C(=O)O)C(=O)N[C@H](C(=O)N[C@@H](C)C(=O)N[C@H](C(N)=O)C(C)C)c1ccccc1` (HELM PEPTIDE1{[O=C(/C=C/C(=O)[*:2])NCC(=O)NCC(=O)N[C@@H](Cc1ccccc1)C(=O)O].[O=C([C@H](CN[*:3])N[*:1])[*:2]].[Phg].A.V.[am]}|PEPTIDE2{[ac]}$PEPTIDE1,PEPTIDE2,2:R3-1:R2$$$V2.0), in that order: 37% and 36%.
